Screening data from PubChem.
hIAP inh: human IAP inhibition. purified IAP, CDP-Star luminescence, 30 min. 330,000 tested, 0.12% active. inhibition, % at 10 µM;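 active = inhibition reaching a set limit with compound at 10 µM in the primary screen, cut at about 35% in these data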;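 also: plate controls were DMSO wells with enzyme for no effect and no-enzyme buffer wells for full effect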
Target sequence (P09923 whole entry, looked up): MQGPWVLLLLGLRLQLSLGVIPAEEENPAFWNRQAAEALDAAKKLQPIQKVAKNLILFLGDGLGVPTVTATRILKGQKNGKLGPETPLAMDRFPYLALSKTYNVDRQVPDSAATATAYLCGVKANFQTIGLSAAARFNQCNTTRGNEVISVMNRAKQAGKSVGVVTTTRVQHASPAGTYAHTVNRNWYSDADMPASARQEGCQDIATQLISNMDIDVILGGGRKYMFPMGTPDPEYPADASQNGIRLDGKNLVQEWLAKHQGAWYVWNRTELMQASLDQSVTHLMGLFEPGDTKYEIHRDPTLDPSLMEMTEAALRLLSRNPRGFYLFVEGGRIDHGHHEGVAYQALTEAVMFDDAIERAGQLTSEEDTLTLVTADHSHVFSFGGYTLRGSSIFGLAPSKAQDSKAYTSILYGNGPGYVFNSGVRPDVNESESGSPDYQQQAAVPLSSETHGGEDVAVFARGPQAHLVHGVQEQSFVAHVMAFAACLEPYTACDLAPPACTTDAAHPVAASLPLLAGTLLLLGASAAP
hIAP activ: increases human intestinal alkaline phosphatase activity. P09923. purified human IAP, CDP-Star luminescence, 30 min; active compounds read high; 1 = vehicle-only enzyme, 0 = enzyme-free background. activation factor at 10 µM. 330,000 tested, 0.16% active. AID 2524;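 active = activation factor of the enzyme at least 2-fold when tested at 20 µM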
mIAP act: increases mouse intestinal alkaline phosphatase activity; muIAP, CDP-Star luminescence, 30 min; active compounds read high; 1 = vehicle-only enzyme signal, 0 = enzyme-free wells; activation factor at 10 µM; 330,000 tested, 0.24% active; AID 2805;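 active = activation factor of at least 2 at 20 µM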
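System: mouse IAP enzyme. Reagent: CDP-Star chemiluminescent phosphatase substrate. Benchmarks: DMSO wells, no-enzyme wells. Times: 30 min enzyme-substrate-compound incubation at room temperature. Detection: luminescence from enzymatic CDP-Star hydrolysis. Doses: test compounds delivered from DMSO solution.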
bIAP activator: intestinal alkaline phosphatase (bovine) activation | purified bovine IAP, CDP-star luminescence, 30 min; active compounds read high; fold of DMSO-control signal, blank-subtracted | activation factor at 20 µM | 200,000 tested, 0.17% active | AID 1016;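 active = activation factor of 2 or more at 20 µM, a signal rise over negative controls twice the positive control's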
bIAP inhibitor: intestinal alkaline phosphatase (bovine) inhibition | 190,000 tested, under 10 active | purified bovine IAP, CDP-star luminescence, 30 min | inhibition, % at 20 µM | AID 1019;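 active = over 50% inhibition of intestinal alkaline phosphatase at 20 µM in the single-dose screen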
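test system = bovine IAP enzyme | medium = DEA buffer 100 mM, pH 9.8, with MgCl2 1.0 mM, ZnCl2 0.02 mM | detection = luminescence | dosing = single compound dose of 20 µM, 2% DMSO final | incubation = 30 min reaction at room temperature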
mIAP block: blocks mouse intestinal alkaline phosphatase | purified mouse IAP, CDP-Star luminescence, 30 min | inhibition, % at 10 µM | 330,000 tested, 0.2% active;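 active = inhibition of at least 40% at 10 µM in the primary screen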;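 also: plate controls were DMSO with enzyme for no effect and no enzyme wells for full effect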
An asterisk follows results filed as active. The list is not random: actives were taken first. Their share in the collection is about 0.72%.

How did CCN(CC(=O)Nc1ccccc1SC)Cc1nc2ccccc2c(=O)[nH]1 do in these assays?
hIAP inh: -39; hIAP activ: 1.4; mIAP act: 0.97; mIAP block: 3

Results for O=c1c(O[C@H]2O[C@@H](CO)[C@H](O)[C@@H](O)[C@@H]2O)c(-c2ccc(O)cc2)oc2cc(O)cc(O)c12 ?
hIAP inh: 2; hIAP activ: 0.98; mIAP act: 1; mIAP block: -3

How did CC(Cc1cccs1)NC(=O)Nc1ccc(Cl)c(Cl)c1 (centres undefined) do in these assays?
hIAP inh: 0; hIAP activ: 1; mIAP act: 4*; bIAP activator: 0.5; mIAP block: -301

What do the screens show for `Cc1ccc(SCC(=O)NC(C)c2ccccc2)cc1` (centres undefined)?
hIAP inh: -9; hIAP activ: 1.1; mIAP act: 1; mIAP block: 0

What do the screens show for `CCN(CC)S(=O)(=O)c1ccc(N2CCN(C)CC2)c(NC(=O)CSCC(=O)Nc2cccc(C)c2)c1`?
hIAP inh: -8; hIAP activ: 1.1; mIAP act: 1; mIAP block: 0

Results for Cc1nc2c(C#N)c[nH]n2c(=O)c1Cc1ccccc1 ?
hIAP inh: 8; hIAP activ: 0.92; mIAP act: 1; bIAP activator: 1; bIAP inhibitor: -3; mIAP block: -3

Results for Cc1cc(-c2csc(NC(=O)c3ccc(C#N)cc3)n2)c(C)n1Cc1ccco1 ?
hIAP inh: 1; hIAP activ: 0.99; mIAP act: 0.59; bIAP activator: 0.9; bIAP inhibitor: 10; mIAP block: 41*

What do the screens show for `CC(NC(=O)c1ccccc1F)c1nnc(SCc2nc3ccccc3c(=O)[nH]2)n1C` (centres undefined)?
hIAP inh: -18; hIAP activ: 1.2; mIAP act: 0.98; bIAP activator: 0.9; bIAP inhibitor: 5; mIAP block: 2

How did Cc1cc(N(C)C)ccc1N=Nc1ccc2ncccc2c1 do in these assays?
hIAP inh: 40*; hIAP activ: 0.6; mIAP act: 0.82; mIAP block: 18

How did Cc1cc(C)cc(NC(=S)NCc2ccc3[nH]c4c(c3c2)CCCC4)c1 do in these assays?
hIAP inh: 10; hIAP activ: 0.9; mIAP act: 2.8*; bIAP activator: 0.9; bIAP inhibitor: 12; mIAP block: -175

Results for Cc1ccc(/C=C2\SC(=S)N(C3CCS(=O)(=O)C3)C2=O)o1 (centres undefined) ?
hIAP inh: 9; hIAP activ: 0.91; mIAP act: 0.61; bIAP activator: 1; bIAP inhibitor: -2; mIAP block: 39

What do the screens show for `Cc1cc(=O)n2[nH]c(-c3ccc(F)cc3)cc2n1`?
hIAP inh: -9; hIAP activ: 1.1; mIAP act: 0.94; bIAP activator: 1; bIAP inhibitor: 0; mIAP block: 6

What do the screens show for `CCOC(=O)c1ccc(NC(=S)NCCC2=CCCCC2)cc1`?
hIAP inh: -12; hIAP activ: 1.1; mIAP act: 2.6*; bIAP activator: 1; bIAP inhibitor: 2; mIAP block: -162

How did S=C(NCCCc1ccccc1)Nc1ccccc1 do in these assays?
hIAP inh: -13; hIAP activ: 1.1; mIAP act: 1.2; mIAP block: -18

How did CSc1ccccc1NC(=O)Nc1ccc(F)c(Cl)c1 do in these assays?
hIAP inh: 20; hIAP activ: 0.81; mIAP act: 2.3*; bIAP activator: 1; bIAP inhibitor: 1; mIAP block: -128

What do the screens show for `CCCSc1nc(C)cc(C)c1S(C)(=O)=O`?
hIAP inh: -2; hIAP activ: 1; mIAP act: 0.92; bIAP activator: 1.1; bIAP inhibitor: -7; mIAP block: 8

What do the screens show for `Cc1cc(-c2nn(-c3ccccc3F)cc2CNCCc2cnc[nH]2)c(C)s1`?
hIAP inh: -53; hIAP activ: 1.5; mIAP act: 1.1; bIAP activator: 3*; bIAP inhibitor: -198; mIAP block: -9

What do the screens show for `Cc1cccc2cc(/C=N/NC(=O)c3ccccc3O)c(Cl)nc12`?
hIAP inh: 10; hIAP activ: 0.9; mIAP act: 0.86; bIAP activator: 1; bIAP inhibitor: 2; mIAP block: 14

What do the screens show for `CCc1ccc(OCC(=O)N/N=C(\C)c2ccc(-n3ccnc3)cc2)cc1`?
hIAP inh: -14; hIAP activ: 1.1; mIAP act: 0.93; bIAP activator: 2*; bIAP inhibitor: -100; mIAP block: 7

Results for COc1ccc(NC(=O)NC(C)c2ccc3c(c2)OCO3)cc1OC (centres undefined) ?
hIAP inh: 0; hIAP activ: 1; mIAP act: 1.1; mIAP block: -10

How did CC1CCCCC1NC(=S)Nc1ccc(Cl)cc1Cl (centres undefined) do in these assays?
hIAP inh: -5; hIAP activ: 1.1; mIAP act: 2.8*; bIAP activator: 1; bIAP inhibitor: -2; mIAP block: -178

Results for COc1cc(/C=C2\COC/C(=C\c3ccc(O)c(OC)c3)C2=O)ccc1O ?
hIAP inh: 11; hIAP activ: 0.89; mIAP act: 0.58; mIAP block: 42*

What do the screens show for `CCOP(=O)(OCC)C(NC(=O)Nc1ccc(Cl)c(Cl)c1)C(N)=O` (centres undefined)?
hIAP inh: 7; hIAP activ: 0.93; mIAP act: 1.1; bIAP activator: 0.4; mIAP block: -12

How did COc1ccc(N2CSC3=C(C#N)C(c4cccs4)CC(=O)N3C2)cc1 (centres undefined) do in these assays?
hIAP inh: 24; hIAP activ: 0.76; mIAP act: 0.56; bIAP activator: 1.1; bIAP inhibitor: -10; mIAP block: 44*

Results for S=C(NCC1CCCCC1)Nc1ccc(Oc2ccccc2)cc1 ?
hIAP inh: 5; hIAP activ: 0.95; mIAP act: 3.3*; bIAP activator: 1.2; bIAP inhibitor: -18; mIAP block: -226

What do the screens show for `COc1ccc(NC(=S)NNC(=O)CCn2cc([N+](=O)[O-])cn2)cc1`?
hIAP inh: -106; hIAP activ: 2.1*; mIAP act: 0.94; bIAP activator: 1.3; bIAP inhibitor: -31; mIAP block: 6

Results for Cn1c(=O)[nH]c(=O)c2c1nc(N1CCCCCC1)n2CCCSc1nc2ccccc2o1 ?
hIAP inh: -1; hIAP activ: 1; mIAP act: 1.1; bIAP activator: 6.8*; bIAP inhibitor: inactive; mIAP block: -9

How did COc1ccc(C(=O)Nc2nc3ccccc3[nH]2)cc1OC do in these assays?
hIAP inh: 3; hIAP activ: 0.97; mIAP act: 0.96; bIAP activator: 2.2*; bIAP inhibitor: -122; mIAP block: 4

Results for CCCN1CCC(=O)N([C@H](CSc2ccccc2)CC(C)C)CC1 ?
hIAP inh: -10; hIAP activ: 1.1; mIAP act: 0.96; mIAP block: 4

What do the screens show for `COc1cccc(OCc2cc(/C=N/n3cncn3)ccc2OC)c1`?
hIAP inh: -1; hIAP activ: 1; mIAP act: 1.1; mIAP block: -11

How did CCOc1ccc(NC(=O)Nc2ccc3c(c2)N(C)C(=O)CS3)cc1 do in these assays?
hIAP inh: -17; hIAP activ: 1.2; mIAP act: 2.3*; bIAP activator: 1; bIAP inhibitor: 0; mIAP block: -132
